Assay results from different studies.
Compare with care: the assays were run in different laboratories.
EGFR: Epidermal growth factor receptor (EGFR, Homo sapiens, UniProt P00533)
EGFR A750P/del747-749: Epidermal growth factor receptor (EGFR, Homo sapiens, UniProt P00533, A750P/del747-749)
EGFR L858R/T790M: Epidermal growth factor receptor (EGFR, Homo sapiens, UniProt P00533, L858R/T790M)
EGFR T790M: Epidermal growth factor receptor (EGFR, Homo sapiens, UniProt P00533, T790M)
EGFR L861Q: Epidermal growth factor receptor (EGFR, Homo sapiens, UniProt P00533, L861Q)
EGFR L858R: Epidermal growth factor receptor (EGFR, Homo sapiens, UniProt P00533, L858R)
EGFR G719C: Epidermal growth factor receptor (EGFR, Homo sapiens, UniProt P00533, G719C)

O=C1Nc2ccc(Cl)cc2C1=Cc1cc(Cl)c(O)c(Cl)c1
remaining signal (EGFR; cell-free assay; 0.5 µM): 93.5%

C[C@H](c1ccnc(Nc2nc3ccc(-c4cc(N(C)C)ncn4)cc3[nH]2)c1)N1CCN(C(=O)CC(F)(F)F)CC1
remaining binding (EGFR A750P/del747-749; cell-free assay, competition with immobilised ligand; 0.1 µM): 89%

O=C(NCCCN1CCOCC1)c1ccc(Nc2ncc(Cl)c(-c3ccc(Cl)s3)n2)cc1
remaining binding (EGFR L858R/T790M; binding, competition with immobilised ligand; 1 µM): 55%

CCN(CC)CCNC(=O)c1c(C)[nH]c(/C=C2\C(=O)Nc3ccc(Cl)cc32)c1C
remaining signal (EGFR; cell-free assay; 0.5 µM): 97%

COc1cc2ncnc(Nc3ccc(Oc4ccccc4)cc3C)c2cc1OC
inhibition (EGFR L858R/T790M; enzyme activity, inhibitor; 1 µM): 26%

CCC(=O)Nc1cc(Nc2nc(N3CCc4sccc4C3)c3cccnc3n2)c(OC)cc1N1CCC(N(C)C)CC1
inhibition (EGFR L858R/T790M; enzyme activity, inhibitor, ELISA; 0.1 µM): 22.5%

Cc1cc(NC(=O)c2cccc3cc(-c4cccc5[nH]nc(N)c45)ccc23)ccc1F
activity vs control (EGFR T790M; enzyme activity, inhibitor; 0.1 µM): 98%

C=CC(=O)Nc1cc(Nc2nc(N3CCc4sccc4C3)c3cccnc3n2)c(OC)cc1N1CCN(CCO)CC1
inhibition (EGFR L858R/T790M; enzyme activity, inhibitor, ELISA; 0.1 µM): 2%

CC(=O)c1c(NS(C)(=O)=O)c2cc(-c3ccc(Cl)cc3)c(-c3ccc(Cl)cc3Cl)nc2n(C)c1=O
remaining binding (EGFR L861Q; cell-free assay, competition with immobilised ligand; 1 µM): 100%

CN(C)C1CCN(CC#Cc2nn(C3CCCC3)c3nc(NCc4ccccc4)ncc23)C1 (stereo not shown)
inhibition (EGFR; enzyme activity, inhibitor, FRET; 0.1 µM): 14%

Cc1nc(C2CCN(C(=O)c3ccc(OC(F)(F)F)cc3N)CC2)c2ncc(N3CCN(C)CC3)cc2n1
remaining binding (EGFR A750P/del747-749; cell-free assay, competition with immobilised ligand; 1 µM): 70%

Cc1cnc(NC2CCOCC2)nc1-n1cnc(C(=O)NC(CN)c2cc(F)cc(Cl)c2)c1 (stereo not shown)
remaining activity (EGFR T790M; enzyme activity, inhibitor, radiometric; 1 µM): 98%

CN(c1nccc(-c2cnn3ncccc23)n1)C1CC1
remaining binding (Epidermal growth factor receptor (EGFR, Homo sapiens, UniProt P00533, G719S); binding; 1 µM): 100%

O=C(Nc1cnn(-c2csc(C(=O)NC3COC3)c2)c1)Nc1c(F)cccc1Cl
remaining activity (EGFR; enzyme activity, inhibitor; 5 µM): 89.4%

COc1cc2ncnc(Nc3cccc(Cl)c3)c2cc1OC
remaining signal (EGFR; cell-free assay; 0.5 µM): 0.718%

CC(C)[C@@H]1NC(=O)[C@H](CCCNC(=N)N)NC(=O)[C@H](Cc2ccc(O)cc2)NC(=O)[C@H](C(C)C)NC(=O)[C@H](C(C)C)NC(=O)[C@H](CCCNC(=N)N)NC(=O)[C@H](CC(=O)O)NC(=O)[C@H](CC(=O)O)NC(=O)[C@H](C)NC(=O)[C@H](Cc2ccc(O)cc2)NC(=O)[C@H](Cc2ccc(O)cc2)NC(=O)[C@H](Cc2ccccc2)NC(=O)[C@@H](Cc2ccc(O)cc2)NC(=O)CSC[C@@H](C(=O)NCC(N)=O)NC(=O)[C@H](C)NC1=O
kon (EGFR; binding, SPR): 166000 M⁻¹ s⁻¹

Cc1ccc(C(=O)Nc2ccc(CN3CCN(C)CC3)c(C(F)(F)F)c2)cc1C#Cc1cnc2cccnn12
remaining signal (EGFR; cell-free assay; 23.5 nM): 55%

c1cnn2ncc(-c3ccnc(N4CCC45COC5)n3)c2c1
remaining binding (EGFR L858R; binding; 1 µM): 84%

O=C(Nc1cccnn1)N1CCC(=Cc2cccc(Oc3ccc(C(F)(F)F)cn3)c2)CC1
remaining binding (EGFR L858R/T790M; cell-free assay, competition with immobilised ligand; 1 µM): 99%

Cc1ccc(NC(=O)c2ccc(C)c(C(F)(F)F)c2)cc1C#Cc1nn(C2CCC(O)CC2)c2ncnc(N)c12 (stereo not shown)
remaining signal (EGFR L858R; cell-free assay; 10 µM): 21%

Cc1ccc(C(=O)NCc2ccsc2)cc1C#Cc1cn(C(C)C)c2ncnc(N)c12
activity vs control (EGFR L858R; enzyme activity, inhibitor; 1 µM): 56%

O=C(NCCCN1CCOCC1)c1ccc(Nc2nccc(-c3cc4ccccc4s3)n2)cc1
remaining binding (EGFR T790M; binding, competition with immobilised ligand; 1 µM): 90%

CC1CCCN1c1nccc(-c2cnn3ncccc23)n1 (stereo not shown)
remaining binding (EGFR G719C; binding; 1 µM): 100%

CC(C)[C@@H]1NC(=O)[C@H](CCCNC(=N)N)NC(=O)[C@H](Cc2ccc(O)cc2)NC(=O)[C@H](C(C)C)NC(=O)[C@H](C(C)C)NC(=O)[C@H](CCCNC(=N)N)NC(=O)[C@H](CC(=O)O)NC(=O)[C@H](CC(=O)O)NC(=O)[C@H](C)NC(=O)[C@H](Cc2ccc(O)cc2)NC(=O)[C@H](Cc2ccc(O)cc2)NC(=O)[C@H](Cc2ccccc2)NC(=O)[C@@H](Cc2ccc(O)cc2)NC(=O)CSC[C@@H](C(=O)NCC(N)=O)NC(=O)CC(c2ccccc2)NC1=O (stereo partly shown)
kon (EGFR; binding, SPR): 40200 M⁻¹ s⁻¹

CC/C(=N\NC(=O)NCc1cccc(O)c1)c1ccc(O)c(C)c1O
inhibition (Epidermal growth factor receptor (EGFR, Homo sapiens, UniProt P00533, del746-750/T790M); enzyme activity, inhibitor; 0.1 µM): -0.8%

O=C(Nc1cccnn1)N1CC(C/C=C/c2cncc(Oc3ccc(C(F)(F)F)cn3)n2)C1
remaining binding (EGFR G719C; cell-free assay, competition with immobilised ligand; 1 µM): 100%

COc1cc2ncnc(Nc3ccc(Oc4ccccc4)c(C)c3C)c2cc1OC
inhibition (EGFR; enzyme activity, inhibitor; 1 µM): 91%

C=CC(=O)Nc1cc(Nc2nc(N3CCc4sccc4C3)c3cccnc3n2)c(OC)cc1N1CCOCC1
inhibition (EGFR L858R/T790M; enzyme activity, inhibitor, ELISA; 0.1 µM): 23.5%

Cc1cnn2ncc(-c3ccnc(N(C)C)n3)c2c1
remaining binding (EGFR T790M; binding; 1 µM): 100%

C=CC(=O)Nc1cccc(Oc2nc(Nc3ccc(N4CCN(C)CC4)cc3)nc3ccsc23)c1
inhibition (EGFR L858R/T790M; enzyme activity, inhibitor, ELISA; 0.1 µM): 98.4%

CNCc1ccccc1-c1csc([C@H](C)Nc2nc(C)nc3cc(OC)c(OC)cc23)c1
remaining binding (EGFR L858R/T790M; cell-free assay, competition with immobilised ligand; 1 µM): 87%

N[C@H]1CCN(c2nccc(-c3cnn4ncccc34)n2)C1
remaining binding (EGFR T790M; binding; 1 µM): 79%

COc1cc(-c2cc(-c3ccc(N4CCNCC4)cc3)cnc2N)cc(OC)c1OC
inhibition (EGFR L861Q; enzyme activity, inhibitor; 1 µM): 33%

F[C@@H]1CCN(c2nccc(-c3cnn4ncccc34)n2)C1
remaining binding (EGFR G719C; binding; 1 µM): 100%

CCOc1cc2ncnc(Nc3cccc(Br)c3)c2cc1OCC
remaining signal (EGFR; cell-free assay; 0.5 µM): 2.02%

Cn1nc(C(F)(F)F)cc1-c1cnc(N2CCc3cc(S(=O)(=O)Nc4c(F)cc(Cl)cc4F)cc(N4CCCC4=O)c32)nc1
remaining binding (Epidermal growth factor receptor (EGFR, Homo sapiens, UniProt P00533, del752-759); cell-free assay, competition with immobilised ligand; 1 µM): 100%

Nc1ncnc2occ(-c3ccc(NC(=O)Nc4cc(C(F)(F)F)ccc4F)cc3)c12
remaining signal (EGFR T790M; cell-free assay; 20 µM): 12%

C[C@@H]1CCN(c2nccc(-c3cnn4ncccc34)n2)C1
remaining binding (EGFR G719C; binding; 1 µM): 87%

O=C(Nc1cnc(Oc2ccc(F)cc2)nc1)N1CCc2ncccc2[C@@H]1c1ccc(F)cc1
remaining binding (Epidermal growth factor receptor (EGFR, Homo sapiens, UniProt P00533, del746-750); cell-free assay, competition with immobilised ligand; 1 µM): 100%

CC(C)(C)c1nc(-c2cccc(NS(=O)(=O)c3c(F)cccc3F)c2F)c(-c2ccnc(N)n2)s1
remaining activity (EGFR; enzyme activity, inhibitor, radiometric; 1 µM): 119%
